In ChEMBL document CHEMBL1124611, “Synthesis and antitubercular activity of N-(2-naphthyl)glycine hydrazide analogues” (J Med Chem, 1989):

How the values were obtained:
Type in all cases: functional, organism-based
[1] = test system: Mycobacterium tuberculosis; assay: Ability to inhibit partial growth (50+/-10%) against Mycobacterium tuberculosis H37Rv in Youman's medium
Outline: (§1)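 M. tuberculosis H37Rv was kept on Petrik's solid medium. A 3-mm loopful of a 14-day culture grown in Youman's medium was floated on 5.0 mL of Youman's (nonprotein) medium holding a range of compound concentrations diluted from stocks. Controls held medium or ethylene glycol. Tubes were sealed with paraffin and held at 37 °C. Growth was compared with controls weekly and scored at 21 days, in triplicate.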

[2] = test system: Mycobacterium tuberculosis; assay: Ability to inhibit 100%growth against Mycobacterium tuberculosis strain no: 22443 in Youman's medium.
Outline: (§2)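 Clinical isolates (INH-resistant nos. 22443 and 312; streptomycin-resistant no. 14029) were kept on Lowenstein-Jensen or Petrik's medium, then moved to Youman's medium. 14-day cultures were inoculated into tubes holding a range of compound concentrations in Youman's medium. Controls held medium, ethylene glycol, INH and streptomycin. Tubes were sealed with paraffin and held at 37 °C for 4 weeks. Growth was compared with controls weekly and scored at 28 days, in triplicate.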

[3] = test system: Mycobacterium tuberculosis; assay: Ability to inhibit partial growth (50+/-10%) against Mycobacterium tuberculosis strain no: 22443 in Youman's medium; outline: as §2
[4] = test system: Mycobacterium tuberculosis; assay: Ability to inhibit 100%growth against Mycobacterium tuberculosis H37Rv in Youman's medium with 10% bovine serum
Outline: (§3)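 H37Rv from a 14-day Youman's culture was inoculated as a loopful floated on Youman's medium with 10% (v/v) freshly prepared bovine serum. The medium held a range of compound concentrations. Controls held medium or ethylene glycol. Tubes were sealed and held at 37 °C. Growth was compared with controls and scored at 21 days.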

[5] = test system: Mycobacterium tuberculosis; assay: Ability to inhibit 100%growth against Mycobacterium tuberculosis H37Rv in Youman's medium; outline: as §1
[6] = test system: Mycobacterium tuberculosis; assay: Ability to inhibit partial growth (50+/-10%) against Mycobacterium tuberculosis strain no: 312 in Youman's medium; outline: as §2
[7] = test system: Mycobacterium tuberculosis; assay: Ability to inhibit partial growth (50+/-10%) against Mycobacterium tuberculosis H37Rv in Youman's medium with 10% bovine serum; outline: as §3
[8] = test system: Mycobacterium tuberculosis; assay: Ability to inhibit 100%growth against Mycobacterium tuberculosis strain no: 312 in Youman's medium.; outline: as §2
[9] = test system: Mycobacterium tuberculosis; assay: Ability to inhibit partial growth (50+/-10%) against Mycobacterium tuberculosis strain no: 14029 in Youman's medium; outline: as §2
[10] = test system: Mycobacterium tuberculosis; assay: Ability to inhibit 100% growth against Mycobacterium tuberculosis strain no :14029; outline: as §2

## NNC(=O)c1ccncc1
[1]
  Concentration: 0.1 µg/mL
[2]
  Concentration: 150 µg/mL
[3]
  Concentration: 100 µg/mL
[4]
  Concentration: 1 µg/mL
[5]
  Concentration: 1 µg/mL
[6]
  Concentration: 50 µg/mL
[7]
  Concentration: 0.5 µg/mL
[8]
  Concentration: 100 µg/mL

## CC(CC(=O)NN)Nc1ccc2ncccc2c1 (stereo unspecified)
[1]
  Concentration: 50 µg/mL
[4]
  Concentration: 150 µg/mL
[5]
  Concentration: 100 µg/mL
[7]
  Concentration: 100 µg/mL

## CN[C@@H]1[C@H](O[C@H]2[C@H](O[C@H]3[C@H](O)[C@@H](O)[C@H](N=C(N)N)[C@@H](O)[C@@H]3N=C(N)N)O[C@@H](C)[C@]2(O)C=O)O[C@@H](CO)[C@H](O)[C@H]1O
[9]
  Concentration: 1000 µg/mL
[10]
  Concentration: 2500 µg/mL

## O=C(O)CNc1ccc2ccccc2c1
[1]
  Concentration: 100 µg/mL
[5]
  Concentration: 1000 µg/mL

## COc1ccc2cc(NCC(=O)NN)ccc2c1
[1]
  Concentration: 5 µg/mL
[4]
  Concentration: 50 µg/mL
[5]
  Concentration: 10 µg/mL
[7]
  Concentration: 10 µg/mL

## NNC(=O)CNc1ccc2ncccc2c1
[1]
  Concentration: 25 µg/mL
[4]
  Concentration: 100 µg/mL
[5]
  Concentration: 100 µg/mL
[7]
  Concentration: 50 µg/mL

## NNC(=O)CNc1ccc2ccccc2c1
[1]
  Concentration: 0.5 µg/mL
[4]
  Concentration: 50 µg/mL
[5]
  Concentration: 1 µg/mL
[7]
  Concentration: 10 µg/mL

## O=C(CNc1ccc2ccccc2c1)N/N=C/c1ccncc1
[1]
  Concentration: 0.5 µg/mL
[4]
  Concentration: 100 µg/mL
[5]
  Concentration: 1 µg/mL
[7]
  Concentration: 10 µg/mL

## CN(CC(=O)N/N=C/c1ccncc1)c1ccc2ccccc2c1
[1]
  Concentration: 1 µg/mL
[4]
  Concentration: 100 µg/mL
[5]
  Concentration: 10 µg/mL
[7]
  Concentration: 10 µg/mL

## CC(CC(=O)NN)Nc1ccc2ccccc2c1 (stereo unspecified)
[1]
  Concentration: 5 µg/mL
[4]
  Concentration: 100 µg/mL
[5]
  Concentration: 10 µg/mL
[7]
  Concentration: 50 µg/mL

## CN(CC(=O)NN)c1ccc2ccccc2c1
[1]
  Concentration: 2 µg/mL
[4]
  Concentration: 50 µg/mL
[5]
  Concentration: 10 µg/mL
[7]
  Concentration: 10 µg/mL

## CC(Nc1ccc2ccccc2c1)C(=O)NN (stereo unspecified)
[1]
  Concentration: 0.5 µg/mL
[4]
  Concentration: 50 µg/mL
[5]
  Concentration: 1 µg/mL
[7]
  Concentration: 10 µg/mL

## COc1ccc2cc(NC(C)C(=O)NN)ccc2c1 (stereo unspecified)
[1]
  Concentration: 10 µg/mL
[4]
  Concentration: 100 µg/mL
[5]
  Concentration: 50 µg/mL
[7]
  Concentration: 50 µg/mL

## O=C(O)CNc1ccc2ncccc2c1
[1]
  Concentration: 10 µg/mL
[4]
  Concentration: 100 µg/mL
[5]
  Concentration: 100 µg/mL
[7]
  Concentration: 50 µg/mL
